Data taken from ChEMBL document CHEMBL3784955, “Development and in Vitro Evaluation of a Microbicide Gel Formulation for a Novel Non-Nucleoside Reverse Transcriptase Inhibitor Belonging to the N-Dihydroalkyloxybenzyloxopyrimidines (N-DABOs) Family” (J Med Chem, 2016).
Active and inactive are the calls of the source. No cut-off for these calls is given here.

Columns and labels:
[1] = test system: Human immunodeficiency virus 1; assay: Antiviral activity against HIV1 NL4.3 infected in human TZM-bl cells incubated for 30 mins prior to infection measured after 48 hrs by luciferase assay; assay type: functional, organism-based; conditions: Human immunodeficiency virus 1, NL4.3, TZM-bl
Procedure, shortened: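 TZM-bl cells (10 000/well, 10⁵ cells/mL in medium with 30 μg/mL DEAE dextran) preincubated 30 min at 37 °C, 5% CO₂ with serial compound dilutions; 200 TCID₅₀ HIV-1 WT or mutant virus added, luciferase read after 48 h. Triplicate wells, ≥2 independent experiments; % inhibition vs untreated controls, EC₅₀ by nonlinear regression.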

[2] = Cytotoxicity against human TZM-bl cells assessed as reduction in cell viability after 2 days by WST-1 assay; assay type: cell-based
Procedure, shortened: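 10 000 TZM-bl cells cultured 48 h with serial compound dilutions; WST-1 added and absorbance at 450 nm read after 90 min. Three replicate wells, ≥2 independent experiments; % viability vs untreated controls, CC₅₀ by nonlinear regression.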

[3] = test system: Human immunodeficiency virus 1; assay: Antiviral activity against HIV1 NL4.3 expressing reverse transcriptase Y181C mutant infected in human TZM-bl cells incubated for 30 mins prior to infection measured after 48 hrs by luciferase assay; assay type: functional, organism-based; conditions: Human immunodeficiency virus 1, NL4.3, TZM-bl
Procedure, shortened: (§1)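 TZM-bl cells (10,000/well at 10⁵ cells/mL, medium with 30 μg/mL DEAE dextran) preincubated 30 min at 37 °C, 5% CO₂ with serial compound dilutions. Then 200 TCID₅₀ mutant HIV-1 added per well. After 48 h, luciferase read. Triplicate wells, at least two independent experiments. % inhibition versus untreated controls fitted by nonlinear regression to give EC₅₀.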

[4] = test system: Human immunodeficiency virus 1; assay: Antiviral activity against HIV1 NL4.3 expressing reverse transcriptase L100I mutant infected in human TZM-bl cells incubated for 30 mins prior to infection measured after 48 hrs by luciferase assay; assay type: functional, organism-based; conditions: Human immunodeficiency virus 1, NL4.3, TZM-bl; procedure, shortened: as §1
[5] = test system: Human immunodeficiency virus 1; assay: Antiviral activity against HIV1 NL4.3 expressing reverse transcriptase K103N mutant infected in human TZM-bl cells incubated for 30 mins prior to infection measured after 48 hrs by luciferase assay; assay type: functional, organism-based; conditions: Human immunodeficiency virus 1, NL4.3, TZM-bl; procedure, shortened: as §1
Liver microsome = assay: Metabolic stability in liver microsomes (unknown origin) assessed as parent compound remaining; assay type: ADME; conditions: human
[6] = target: Human immunodeficiency virus type 1 reverse transcriptase (Human immunodeficiency virus 1, UniProt Q72547); assay: Inhibition of recombinant HIV1 His-tagged p66/p51 reverse transcriptase expressed in Escherichia coli assessed as reduction in [3H]dTTP incorporation using poly(rA)-oligo(dT) (12 to 18 bp) as template/primer incubated for 20 mins by scintillation counting method
[7] = Effective permeability of compound at pH 7.4 after 5 hrs by PAMPA; assay type: ADME; conditions: read-out: Peff
Procedure, shortened: (§2)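 Filter coated with 1% w/v phosphatidylcholine in dodecane; acceptor 50% DMSO in phosphate buffer. 5 h at room temperature with gentle shaking; LC-UV at 280 nm on both sides; Pe calculated in cm/s. Three plates on different days.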

[8] = test system: Human immunodeficiency virus 1; assay: Antiviral activity against HIV1 NL4.3 expressing reverse transcriptase V90I mutant infected in human TZM-bl cells incubated for 30 mins prior to infection measured after 48 hrs by luciferase assay; assay type: functional, organism-based; conditions: Human immunodeficiency virus 1, NL4.3, TZM-bl; procedure, shortened: as §1
[9] = test system: Human immunodeficiency virus 1; assay: Antiviral activity against HIV1 NL4.3 expressing reverse transcriptase E138K mutant infected in human TZM-bl cells incubated for 30 mins prior to infection measured after 48 hrs by luciferase assay; assay type: functional, organism-based; conditions: Human immunodeficiency virus 1, NL4.3, TZM-bl; procedure, shortened: as §1
[10] = test system: Human immunodeficiency virus 1; assay: Antiviral activity against HIV1 NL4.3 expressing reverse transcriptase K101E mutant infected in human TZM-bl cells incubated for 30 mins prior to infection measured after 48 hrs by luciferase assay; assay type: functional, organism-based; conditions: Human immunodeficiency virus 1, NL4.3, TZM-bl; procedure, shortened: as §1
[11] = Effective permeability of compound at pH 4.2 after 5 hrs by PAMPA; assay type: ADME; conditions: read-out: Peff; procedure, shortened: as §2
[12] = test system: Human immunodeficiency virus 1; assay: Antiviral activity against HIV1 NL4.3 expressing reverse transcriptase V106A mutant infected in human TZM-bl cells incubated for 30 mins prior to infection measured after 48 hrs by luciferase assay; assay type: functional, organism-based; conditions: Human immunodeficiency virus 1, NL4.3, TZM-bl; procedure, shortened: as §1
[13] = test system: Human immunodeficiency virus 1; assay: Antiviral activity against HIV1 NL4.3 infected in human TZM-bl cells using compound gel formulation incubated for 72 hrs by luciferase based transwell assay; assay type: functional, organism-based; conditions: Human immunodeficiency virus 1, NL4.3, TZM-bl
Procedure, shortened: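 Transwell format, gel reformulated without β-cyclodextrins. TZM-bl cells (4 × 10⁴/apical chamber, 3 μm pore) cultured overnight. 60 TCID₅₀ NL4.3 added apically with gel at 50%, final drug 5000–0.5 nM (tenfold steps); medium in basal compartment. Blank gel used for virus titration. Luciferase read-out; triplicates.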

[14] = Cytotoxicity against human TZM-bl cells assessed as reduction in cell viability at 5% gel formulation of compound after 2 days by WST-1 assay; assay type: cell-based; conditions: 48 h
[15] = test system: Human immunodeficiency virus 1; assay: Antiviral activity against HIV1 NL4.3 infected in human TZM-bl cells using compound gel formulation incubated for 30 mins prior to infection measured after 48 hrs by luciferase assay; assay type: functional, organism-based; conditions: Human immunodeficiency virus 1, NL4.3, TZM-bl
Procedure, shortened: (§3)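 Gel formulation tested by the free-drug TZM-bl procedure alongside free drug in solution and blank gel: 10 000 cells with 30 μg/mL DEAE dextran, 30 min preincubation at 37 °C, 200 TCID₅₀ virus, luciferase after 48 h. Each concentration in triplicate; EC₅₀ from % inhibition vs untreated controls by nonlinear regression.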

[16] = Selectivity index, ratio of CC50 for human TZM-bl cells to EC50 for HIV1 NL4.3 infected in human TZM-bl cells; assay type: toxicity, cell-based; conditions: read-out: Ratio CC50/EC50
Procedure, shortened: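 SI = CC50/EC50 in TZM-bl cells. EC50: 10 000 cells (10⁵/mL, 30 μg/mL DEAE dextran) preincubated 30 min at 37 °C with serial compound dilutions, then infected with 200 TCID50 virus; luciferase read at 48 h. CC50: 10 000 cells given serial dilutions for 48 h; WST-1 absorbance at 450 nm after 90 min. Triplicates, ≥2 experiments; nonlinear regression.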

[17] = test system: Human immunodeficiency virus 1; assay: Antiviral activity against HIV1 NL4.3 infected in human TZM-bl cells using compound gel formulation stored at room temperature in dark for 1 month incubated for 30 mins with cells prior to infection measured after 48 hrs by luciferase assay; assay type: functional, organism-based; procedure, shortened: as §3
[18] = Chemical stability in pH 4.2 solution assessed as drug recovery using compound gel formulation incubated for 1 month at room temperature under dark condition; assay type: physicochemical; conditions: pH 4.2 solution (compound gel formulation), read-out: Drug recovery
Procedure, shortened: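 Gel at pH 4.2 (vaginal formulation) with final drug concentration 17 μM stored 1 month at room temperature without light; drug recovery measured, with viscosity and pH monitored.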

SMILES | EC50 [1] | CC50 at 48 h [2] | EC50 [3] | EC50 [5] | EC50 [9] | EC50 [10] | EC50 [12] | also measured
Cc1c(C(C)c2c(Cl)cccc2Cl)nc(N(C)Cc2ccc(N3CCNCC3)cc2)[nH]c1=O (centres undefined) | 0.102 µM | 13.2 µM |  |  |  |  |  | 
Cc1c(Cc2c(Cl)cccc2Cl)nc(N(C)Cc2ccc([N+](=O)[O-])cc2)[nH]c1=O | 0.0086 µM | 19.5 µM | 0.201 µM | 0.367 µM | 0.035 µM | 0.051 µM |  | EC50 [4]: 0.22 µM; Stability (Liver microsome): 99%; IC50 [6]: 0.00785 µM; Papp at 5 h [7]: 109 nm/s; EC50 [8]: 0.013 µM; Papp at 5 h [11]: 19 nm/s
Cc1c(C(C)c2c(F)cccc2F)nc(N(C)Cc2ccc([N+](=O)[O-])cc2)[nH]c1=O (centres undefined) | 0.01 µM | > 50 µM | 0.814 µM | 0.518 µM | 0.065 µM | 0.134 µM |  | EC50 [4]: 1.5 µM; EC50 [8]: 0.03 µM
Cc1c(C(C)c2c(Cl)cccc2Cl)nc(N(C)Cc2ccc(N3CCOCC3)cc2)[nH]c1=O (centres undefined) | 0.086 µM | 38.4 µM | 1.29 µM | 1.5 µM | 0.256 µM | 0.942 µM | 0.015 µM | 
Cc1c(C(C)c2c(Cl)cccc2Cl)nc(N(C)Cc2ccc([N+](=O)[O-])cc2)[nH]c1=O (centres undefined) | 0.104 µM | > 50 µM |  |  |  |  |  | 
COc1ccc(C2CC2CSc2nc(C(C)c3c(F)cccc3F)c(C)c(=O)[nH]2)cc1 (centres undefined) | 0.093 µM | 31.1 µM | 1.61 µM | 0.549 µM | 0.246 µM | 0.45 µM | 0.056 µM | 
Cc1c(C(C)c2c(F)cccc2F)nc(N(C)Cc2ccc(N3CCN(C)CC3)cc2)[nH]c1=O (centres undefined) | 0.0079 µM | 26.2 µM | 0.331 µM | 2.46 µM | 0.042 µM | 0.138 µM |  | EC50 [4]: 1.57 µM; EC50 [8]: 0.022 µM
Cc1cc(C)c(Nc2ccnc(Nc3ccc(C#N)cc3)n2)c(C)c1 [DAPIVIRINE] | 0.0013 µM | 3.4 µM |  |  |  |  |  | 
Cc1c(Cc2c(Cl)cccc2Cl)nc(N(C)Cc2ccc(N3CCN(C)CC3)cc2)[nH]c1=O | 0.094 µM | 3.2 µM | 0.704 µM | 0.792 µM | 0.274 µM | > 1 µM | 0.018 µM | Stability (Liver microsome): 99%; Papp at 5 h [7]: 13.7 nm/s; Papp at 5 h [11]: 5.8 nm/s
COc1ccc(CN(C)c2nc(C(C)c3c(F)cccc3F)c(C)c(=O)[nH]2)cc1 (centres undefined) | 0.0033 µM | 88.8 µM | 0.08 µM | 0.102 µM | 0.017 µM | 0.031 µM |  | EC50 [4]: 0.084 µM; EC50 [13]: 0.03 µM; Activity [14]: Toxic; Stability (Liver microsome): 99%; EC50 [15]: 0.0023 µM; Papp at 5 h [7]: 55.4 nm/s; selectivity ratio [16]: > 10000; Activity [17]: Active; EC50 [8]: 0.0087 µM; remaining at 730.5 h [18]: 100%; Papp at 5 h [11]: 37.8 nm/s
Cc1c(Cc2c(Cl)cccc2Cl)nc(N(C)Cc2ccc(N3CCOCC3)cc2)[nH]c1=O | 0.657 µM | 9.9 µM |  |  |  |  |  | Stability (Liver microsome): 99%; IC50 [6]: 0.09 µM; Papp at 5 h [7]: 219 nm/s
C[C@H](Cn1cnc2c(N)ncnc21)OCP(=O)(O)O [TENOFOVIR ANHYDROUS] |  |  |  |  |  |  |  | EC50 [13]: 3 µM
Cc1c(C(C)c2c(Cl)cccc2Cl)nc(N(C)Cc2ccc(N3CCN(C)CC3)cc2)[nH]c1=O (centres undefined) | 0.029 µM | > 10 µM | 0.627 µM | 1.04 µM | 0.103 µM | 0.294 µM | 0.0063 µM | Stability (Liver microsome): 99%; Papp at 5 h [7]: 9.1 nm/s
COc1ccc(CN(C)c2nc(Cc3c(Cl)cccc3Cl)c(C)c(=O)[nH]2)cc1 | 0.015 µM | 17.9 µM | 0.68 µM |  |  |  | 0.01 µM | IC50 [6]: 0.005 µM
COc1ccc(CN(C)c2nc(C(C)c3c(Cl)cccc3Cl)c(C)c(=O)[nH]2)cc1 (centres undefined) | 0.012 µM | > 100 µM | 0.209 µM |  |  |  | 0.01 µM | IC50 [6]: 0.017 µM
Cc1c(C(C)c2c(F)cccc2F)nc(N(C)Cc2n[nH]c3ccccc23)[nH]c1=O (centres undefined) | 0.329 µM | > 100 µM | > 10 µM | > 10 µM | 0.95 µM | > 10 µM |  | EC50 [4]: > 10 µM; EC50 [8]: 0.687 µM
COc1ccc(CN(C)c2nc(C(C)c3c(F)cccc3F)cc(=O)[nH]2)cc1 (centres undefined) | 0.0026 µM | 48.1 µM | 0.094 µM | 0.034 µM | 0.0091 µM | 0.017 µM | 0.00087 µM | 
Cc1c(Cc2c(Cl)cccc2Cl)nc(N(C)Cc2ccc(N3CCN(C(=O)OC(C)(C)C)CC3)cc2)[nH]c1=O | 2.93 µM | 2.59 µM |  |  |  |  |  | 
Cc1c(Cc2c(Cl)cccc2Cl)nc(N(C)Cc2ccc(N3CCNCC3)cc2)[nH]c1=O | 0.11 µM | 20.7 µM |  |  |  |  |  | 
